From paper PMC12065821 (Scientific Reports, 2025)
Where a SMILES comes first, the peptide text is derived from it. Bridges are numbered along the chain shown (N, C = ends). [ ]: non-standard residue; d: D form. The star is where a group is joined. Heptanoyl(6-Me) = CC(C)CCCCC(=O)*; X1 = CC[C@H](C)CCCCC(=O)*; Dab = NCC[C@H](N)C(=O)O

Tests used:
[1] = cited from earlier work
rats = test: Regression of kidney colistin/colistin B concentrations against CR, BUN, SQS; assay type: in vivo; conditions: 95% CI; for regression coefficient between kidney concentration and SQS: ordered logistic regression; for regression coefficient between kidney concentration and contemporaneous BUN / regression coefficient between kidney concentration and contemporaneous CR: simple linear regression
[2] = Kidney PK of CMS/CMS-E2 and formed colistin/colistin B; assay type: in vivo, rats; conditions: for Kp / tissue level at time at 8 h / tissue level at time at 24 h: male, Sprague-Dawley, rat, ip; for Kp: kidney (cortex) / plasma, colistin/colistin B; for Kp / Kidney/plasma ratio of Cmax, colistin/colistin B: rats; for tissue level at time at 8 h / tissue level at time at 24 h: kidney cortex; for tissue level at time at 8 h / tissue level at time at 24 h / Cmax formed colistin/colistin B in kidneys: SD; for Tmax formed colistin/colistin B in kidneys / Cmax formed colistin/colistin B in kidneys / AUC0-inf formed colistin/colistin B in kidneys / t1/2 formed colistin/colistin B in kidneys: rat kidney cortex, LC-MS/MS; for Tmax formed colistin/colistin B in kidneys / AUC0-inf formed colistin/colistin B in kidneys / t1/2 formed colistin/colistin B in kidneys: NCA; for Cmax formed colistin/colistin B in kidneys: mean ± SD
How it was run: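 Male Sprague-Dawley rats (300 ± 15 g) got one i.p. dose in saline. At each sampling time rats were anaesthetised with tiletamine-zolazepam (40 mg/kg) and killed, and the left kidney was frozen at −70 °C. Kidney cortex was homogenised in saline (1:10 m/v, 1% BSA). Samples went through WCX solid-phase extraction with polymyxin B1 internal standard, then LC-MS/MS. Prodrug was calculated as total (after […] sulfuric acid hydrolysis) minus free colistin/colistin B. Parameters came from non-compartmental analysis.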

[3] = PK-TD model, PK component; assay type: in vivo; conditions: rats, one-compartment PK-TD model, mean ± SD
How it was run: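 Plasma prodrug and formed colistin/colistin B concentrations after i.p. dosing were fitted by a compartmental model. The final model used one compartment each for prodrug and formed drug, a conversion rate constant, and linear first-order total clearance from both. Fit was judged by R², AIC, BIC and visual inspection. Estimates are mean ± SD.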

[4] = Plasma PK of CMS/CMS-E2 and formed colistin/colistin B; assay type: in vivo, rats; conditions: rat plasma, LC-MS/MS, NCA, mean ± SD
How it was run: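 Male Sprague-Dawley rats were dosed once i.p. in saline, and serial jugular-vein blood was taken before and after dosing. Blood was heparinised (1%), spun at 4,982 × g for 10 min at 4 °C, and plasma stored at −70 °C. Plasma (40 µL) went through WCX solid-phase extraction with polymyxin B1 internal standard, then LC-MS/MS. Prodrug was total (acid-hydrolysed) minus free analyte. […] Values are mean ± SD, compared by Wilcoxon rank sum.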

[5] = cited from earlier work; remark: listed apart in the source
[6] = cited from earlier work; remark: listed apart in the source
patients = conditions: plasma colistin; cited from earlier work
[7] = 20 mg/kg CBA, Kidney/plasma ratio of AUC0-inf, single i.p. CMS or CMS-E2 20 mg/kg CBA
[8] = single i.p. CMS or CMS-E2 20 mg/kg CBA
[9] = single i.p. CMS-E2 40 mg/kg CBA

CC(C)CCCCC(=O)N[C@@H](CCN)C(=O)N[C@H](C(=O)N[C@@H](CCN)C(=O)N[C@H]1CCNC(=O)[C@H]([C@@H](C)O)NC(=O)[C@H](CCN)NC(=O)[C@H](CCN)NC(=O)[C@H](CC(C)C)NC(=O)[C@@H](CC(C)C)NC(=O)[C@H](CCN)NC1=O)[C@@H](C)O [colistin B] ({Heptanoyl(6-Me)}-[Dab]T[Dab][Dab][Dab][dL]L[Dab][Dab]T; lactam 4-C)
plasma protein binding [1]: 41.7 ± 12.4% | regression coefficient between kidney concentration and SQS (rats): 0.03 | regression coefficient between kidney concentration and contemporaneous BUN (rats): 0.08 | regression coefficient between kidney concentration and contemporaneous CR (rats): 1.58 | Kp [2, 7]: 19.7 | Kp ([2]; 40 mg/kg CBA, Kidney/plasma ratio of AUC0-inf, single i.p. CMS-E2 40 mg/kg CBA): 39.6 | Kp ([2]; 40 mg/kg CBA, Kidney/plasma ratio of Cmax, single i.p. CMS-E2 40 mg/kg CBA): 20.1 | tissue level at time at 8 h ([2]; 20 mg/kg CBA): 4860 ± 2360 ng/g | tissue level at time at 24 h ([2]; 40 mg/kg CBA): 11500 ± 1740 ng/g | Tmax formed colistin/colistin B in kidneys [2, 8]: 4 h | Cmax formed colistin/colistin B in kidneys [2, 8]: 17.6 ± 6.79 µg/g | Tmax formed colistin/colistin B in kidneys [2, 9]: 10 h | Cmax formed colistin/colistin B in kidneys [2, 9]: 148 ± 32.8 µg/g | Kidney/plasma ratio of Cmax, colistin/colistin B [2, 8]: 15.4 | CLcolistin/colistin B (total body clearance) [3, 9]: 1.89 ± 0.809 mL/min/kg | AUC0-inf formed colistin/colistin B in plasma [4, 8]: 4140 ± 1260 ng·h/mL | Cmax formed colistin/colistin B in plasma [4, 8]: 1140 ± 217 ng/mL | Tmax formed colistin/colistin B in plasma [4, 8]: 1.67 ± 0.471 h | t1/2 formed colistin/colistin B in plasma [4, 8]: 1.22 ± 0.313 h | AUC0-inf formed colistin/colistin B in plasma [4, 9]: 35500 ± 23900 ng·h/mL | Cmax formed colistin/colistin B in plasma [4, 9]: 7080 ± 2770 ng/mL | Tmax formed colistin/colistin B in plasma [4, 9]: 4.71 ± 0.881 h | t1/2 formed colistin/colistin B in plasma [4, 9]: 2.13 ± 0.827 h | clearance after the colistin sulfate [5]: 5.2 ± 0.4 mL/min/kg | clearance relative to colistin [5]: almost half | clearance when administered as a single component [5]: 3.05 ± 0.62 mL/min/kg

CC[C@H](C)CCCCC(=O)N[C@@H](CCN)C(=O)N[C@H](C(=O)N[C@@H](CCN)C(=O)N[C@H]1CCNC(=O)[C@H]([C@@H](C)O)NC(=O)[C@H](CCN)NC(=O)[C@H](CCN)NC(=O)[C@H](CC(C)C)NC(=O)[C@@H](CC(C)C)NC(=O)[C@H](CCN)NC1=O)[C@@H](C)O [colistin, Colistin] (X1-[Dab]T[Dab][Dab][Dab][dL]L[Dab][Dab]T; lactam 4-C)
fraction undergoing glomerular filtration into the tubular lumen [6]: 18% | regression coefficient between kidney concentration and SQS (rats): 0.10 | regression coefficient between kidney concentration and contemporaneous BUN (rats): 0.27 | regression coefficient between kidney concentration and contemporaneous CR (rats): 0.74 | Kp ([2]; 10 mg/kg CBA, Kidney/plasma ratio of AUC0-inf, single i.p. CMS 10 mg/kg CBA): 31.6 | Kp ([2]; 10 mg/kg CBA, Kidney/plasma ratio of Cmax, single i.p. CMS 10 mg/kg CBA): 13.7 | Kp [2, 7]: 26.1 | tissue level at time at 8 h ([2]; 10 mg/kg CBA): 3550 ± 594 ng/g | tissue level at time at 24 h ([2]; 20 mg/kg CBA): 5970 ± 1850 ng/g | AUC0-inf formed colistin/colistin B in kidneys ([2]; single i.p. CMS 10 mg/kg CBA): 64.7 µg·h/g | Tmax formed colistin/colistin B in kidneys ([2]; single i.p. CMS 10 mg/kg CBA): 2 h | t1/2 formed colistin/colistin B in kidneys ([2]; single i.p. CMS 10 mg/kg CBA): 1.21 h | Cmax formed colistin/colistin B in kidneys ([2]; single i.p. CMS 10 mg/kg CBA): 10.4 ± 3.13 µg/g | AUC0-inf formed colistin/colistin B in kidneys ([2]; single i.p. CMS 20 mg/kg CBA): 603 µg·h/g | t1/2 formed colistin/colistin B in kidneys ([2]; single i.p. CMS 20 mg/kg CBA): 6.23 h | Tmax formed colistin/colistin B in kidneys [2, 8]: 6 h | Cmax formed colistin/colistin B in kidneys [2, 8]: 53.6 ± 11.0 µg/g | Kidney/plasma ratio of Cmax, colistin/colistin B [2, 8]: 12.7 | steady-state trough concentration associated with increased nephrotoxicity (patients): > 2.2 mg/L | CLcolistin/colistin B (total body clearance) ([3]; single i.p. CMS 10 mg/kg CBA): 2.57 ± 0.420 mL/min/kg | AUC0-inf formed colistin/colistin B in plasma ([4]; single i.p. CMS 10 mg/kg CBA): 2050 ± 371 ng·h/mL | Cmax formed colistin/colistin B in plasma ([4]; single i.p. CMS 10 mg/kg CBA): 764 ± 123 ng/mL | Tmax formed colistin/colistin B in plasma ([4]; single i.p. CMS 10 mg/kg CBA): 2.00 ± 0.00 h | t1/2 formed colistin/colistin B in plasma ([4]; single i.p. CMS 10 mg/kg CBA): 0.74 ± 0.0768 h | AUC0-inf formed colistin/colistin B in plasma [4, 8]: 23100 ± 7460 ng·h/mL | Cmax formed colistin/colistin B in plasma [4, 8]: 3990 ± 1520 ng/mL | Tmax formed colistin/colistin B in plasma [4, 8]: 3.55 ± 0.891 h | t1/2 formed colistin/colistin B in plasma [4, 8]: 1.88 ± 0.672 h | t1/2 in prior reports ([5]; rats, CMS and formed colistin): 0.533 to 1.8 h
